From ChEMBL document CHEMBL1121680, “2,4-Diamino-5-benzylpyrimidines and analogues as antibacterial agents. 5. 3',5'-Dimethoxy-4'-substituted-benzyl analogues of trimethoprim” (J Med Chem, 1981)
One block for each compound: values may come before it.

Key:
[1] = target: T1, Dihydrofolate reductase (Rattus norvegicus) (UniProt Q920D2); test: Percent inhibition of compound against Dihydrofolate Reductase of rat liver at 27400 M
T1 sequence (whole entry): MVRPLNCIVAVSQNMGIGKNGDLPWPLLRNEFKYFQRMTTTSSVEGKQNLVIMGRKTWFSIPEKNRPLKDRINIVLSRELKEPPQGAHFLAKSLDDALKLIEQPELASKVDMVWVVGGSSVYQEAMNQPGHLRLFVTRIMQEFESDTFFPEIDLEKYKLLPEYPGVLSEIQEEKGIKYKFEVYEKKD

Dihydrofolate reductase [2] = target: T2, Dihydrofolate reductase (Rattus norvegicus, UniProt Q920D2); test: Inhibition of rat liver Dihydrofolate reductase.; conditions: read-out: I50
T2 sequence (Q920D2 whole entry): T1 sequence (whole entry)

[3] = target: T1, Dihydrofolate reductase (Rattus norvegicus); test: Compound was tested for inhibitory activity against Dihydrofolate reductase of rat liver at 10000 M
Escherichia coli [4] = test: Antimicrobial activity against Escherichia coli CN348 in mice in experiment 1; format: functional, Mus musculus
Escherichia coli [5] = test: Antimicrobial activity against Escherichia coli CN348 in mice in experiment 2; format: functional, Mus musculus
Escherichia coli [6] = test: Antimicrobial activity against Escherichia coli CN348 in mice in experiment 3; format: functional, Mus musculus
Klebsiella pneumoniae [7] = test: Antimicrobial activity against Klebsiella pneumoniae CN3632 in mice in experiment 1; format: functional, Mus musculus
Klebsiella pneumoniae [8] = test: Antimicrobial activity against Klebsiella pneumoniae CN3632 in mice in experiment 3; format: functional, Mus musculus
Mus musculus [9] = test: Concentration of compound in serum of mouse 10 min after oral administration of 10 mg dose; format: functional, organism-based
Procedure, shortened: (§1)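 Single po dose (10 or 2 mg per mouse) to groups of three mice (18–20 g); ~0.2 mL blood drawn from supraorbital plexus at 10–360 min and pooled; serum drug level assayed microbiologically with Bacillus pumilus as test organism. Half-life calculated from curve slopes once compound apparently evenly distributed.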

Mus musculus [10] = test: Concentration of compound in serum of mouse 10 min after oral administration of 2 mg dose; format: functional, organism-based; procedure, shortened: as §1
Mus musculus [11] = test: Concentration of compound in serum of mouse 180 min after oral administration of 10 mg dose; format: functional, organism-based; procedure, shortened: as §1
Mus musculus [12] = test: Concentration of compound in serum of mouse 180 min after oral administration of 2 mg dose; format: functional, organism-based; procedure, shortened: as §1
Mus musculus [13] = test: Concentration of compound in serum of mouse 30 min after oral administration of 10 mg dose; format: functional, organism-based; procedure, shortened: as §1
Mus musculus [14] = test: Concentration of compound in serum of mouse 30 min after oral administration of 2 mg dose; format: functional, organism-based; procedure, shortened: as §1
Mus musculus [15] = test: Concentration of compound in serum of mouse 360 min after oral administration of 10 mg dose; format: functional, organism-based; procedure, shortened: as §1
Mus musculus [16] = test: Concentration of compound in serum of mouse 360 min after oral administration of 2 mg dose; format: functional, organism-based; procedure, shortened: as §1
Mus musculus [17] = test: Concentration of compound in serum of mouse 90 min after oral administration of 10 mg dose; format: functional, organism-based; procedure, shortened: as §1
Mus musculus [18] = test: Concentration of compound in serum of mouse 90 min after oral administration of 2 mg dose; format: functional, organism-based; procedure, shortened: as §1
Mus musculus [19] = test: Half-life in serum of mice after oral administration of 2 mg dose; format: functional, organism-based; procedure, shortened: as §1
Proteus vulgaris [20] = test: Antimicrobial activity against Proteus vulgaris CN329 in mice in experiment 1; format: functional, Mus musculus
Proteus vulgaris [21] = test: Antimicrobial activity against Proteus vulgaris CN329 in mice in experiment 2; format: functional, Mus musculus
Staphylococcus aureus [22] = test: Antimicrobial activity against Staphylococcus aureus CN491 in mice in experiment 1; format: functional, Mus musculus
Staphylococcus aureus [23] = test: Antimicrobial activity against Staphylococcus aureus CN491 in mice in experiment 2; format: functional, Mus musculus
Staphylococcus aureus [24] = test: Antimicrobial activity against Staphylococcus aureus CN491 in mice in experiment 3; format: functional, Mus musculus
Streptococcus pyogenes [25] = test: Antimicrobial activity against streptococcus pyogenes CN10 in mice in experiment 2; format: functional, Mus musculus
Mus musculus [26] = test: Half-life in serum of mice after oral administration of 10 mg dose; format: functional, organism-based; procedure, shortened: as §1
Streptococcus pyogenes [27] = test: Antimicrobial activity against streptococcus pyogenes CN10 in mice in experiment 3; format: functional, Mus musculus
Dihydrofolate reductase [28] = target: T2, Dihydrofolate reductase; test: Compound was tested for inhibitory activity against Dihydrofolate Reductase of rat liver; conditions: read-out: I50
Dihydrofolate reductase [29] = target: T3, Dihydrofolate reductase (Escherichia coli, UniProt P0ABQ4); test: Compound was tested for inhibitory activity against Dihydrofolate reductase of E. coli; Value ranges from 0.5-0.7M; conditions: read-out: I50
T3 sequence (P0ABQ4 whole entry): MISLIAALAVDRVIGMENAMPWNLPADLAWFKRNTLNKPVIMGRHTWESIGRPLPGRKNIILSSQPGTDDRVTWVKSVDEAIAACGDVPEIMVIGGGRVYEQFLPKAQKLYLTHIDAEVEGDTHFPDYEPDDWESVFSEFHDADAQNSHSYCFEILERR

[30] = target: T1, Dihydrofolate reductase (Rattus norvegicus); test: Compound was tested for inhibitory activity against Dihydrofolate reductase of rat liver at 40000 M
[31] = target: T1, Dihydrofolate reductase (Rattus norvegicus); test: Compound was tested for inhibitory activity against Dihydrofolate reductase of rat liver at 10000; conditions: concentration not given here
[32] = target: T1, Dihydrofolate reductase (Rattus norvegicus); test: Percent inhibition of compound against Dihydrofolate Reductase of rat liver at 16000 M
[33] = target: T1, Dihydrofolate reductase (Rattus norvegicus); test: Compound was tested for inhibitory activity against Dihydrofolate reductase of rat liver at 2400 M
[34] = target: T1, Dihydrofolate reductase (Rattus norvegicus); test: Percent inhibition of compound against Dihydrofolate Reductase(DHFR) of rat liver at 40000 M

IC50 (Dihydrofolate reductase [2]): 270 µM
Structure (SMILES): CCCCCOc1c(OC)cc(Cc2cnc(N)nc2N)cc1OC

inhibition [3]: 39%
Structure (SMILES): COc1cc(Cc2cnc(N)nc2N)cc(OC)c1OCCCN

IC50 (Dihydrofolate reductase [2]): > 400 µM
Structure (SMILES): COc1cc(Cc2cnc(N)nc2N)cc(OC)c1OCCO

inhibition [30]: 36%
Structure (SMILES): COc1cc(Cc2cnc(N)nc2N)cc(OC)c1OCCCN1CCN(C)CC1

IC50 (Dihydrofolate reductase [2]): 200 µM
Structure (SMILES): CCc1c(OC)cc(Cc2cnc(N)nc2N)cc1OC

inhibition [32]: 23%
Structure (SMILES): COc1cc(Cc2cnc(N)nc2N)cc(OC)c1OCC1CO1 (stereo not drawn)

IC50 (Dihydrofolate reductase [28]): 250 µM
Structure (SMILES): CCCOc1c(OC)cc(Cc2cnc(N)nc2N)cc1OC

The next lines start with the compound.

Structure (SMILES): COc1cc(Cc2cnc(N)nc2N)cc(OC)c1OCC(O)CO (stereo not drawn)
inhibition [1]: 32%

Structure (SMILES): CCCCOc1c(OC)cc(Cc2cnc(N)nc2N)cc1OC
IC50 (Dihydrofolate reductase [2]): 580 µM

Structure (SMILES): COc1cc(Cc2cnc(N)nc2N)cc(OC)c1OCCCCN1C(=O)c2ccccc2C1=O
IC50 (Dihydrofolate reductase [2]): 54 µM

Structure (SMILES): COC(=O)CCCCCOc1c(OC)cc(Cc2cnc(N)nc2N)cc1OC
IC50 (Dihydrofolate reductase [2]): 1100 µM

Structure (SMILES): COc1cc(Cc2cnc(N)nc2N)cc(OC)c1OCCCCl
IC50 (Dihydrofolate reductase [2]): 250 µM
ED50 (Escherichia coli [4]): 6.2 mg mouse-1
ED50 (Escherichia coli [5]): 9.4 mg mouse-1
ED50 (Escherichia coli [6]): >10 mg mouse-1
ED50 (Klebsiella pneumoniae [7]): 1 mg mouse-1
ED50 (Klebsiella pneumoniae [8]): >10 mg mouse-1
Concentration (Mus musculus [9]): 41 µg/mL
Concentration (Mus musculus [10]): 7 µg/mL
Concentration (Mus musculus [11]): 15 µg/mL
Concentration (Mus musculus [12]): 0.7 µg/mL
Concentration (Mus musculus [13]): 31 µg/mL
Concentration (Mus musculus [14]): 2.9 µg/mL
Concentration (Mus musculus [15]): 7 µg/mL
Concentration (Mus musculus [16]): 0.24 µg/mL
Concentration (Mus musculus [17]): 26 µg/mL
Concentration (Mus musculus [18]): 1.3 µg/mL
T1/2 (Mus musculus [19]): 1.9 h
ED50 (Proteus vulgaris [20]): 8.2 mg mouse-1
ED50 (Proteus vulgaris [21]): >10 mg mouse-1
ED50 (Staphylococcus aureus [22]): 2.1 mg mouse-1
ED50 (Staphylococcus aureus [23]): >10 mg mouse-1
ED50 (Staphylococcus aureus [24]): 7.1 mg mouse-1
ED50 (Streptococcus pyogenes [25]): 3.3 mg mouse-1
T1/2 (Mus musculus [26]): 2.4 h
ED50 (Streptococcus pyogenes [27]): 7.2 mg mouse-1

Structure (SMILES): CCOc1c(OC)cc(Cc2cnc(N)nc2N)cc1OC
IC50 (Dihydrofolate reductase [28]): 620 µM
IC50 (Dihydrofolate reductase [29]): 0.0075 µM

Structure (SMILES): COc1cc(Cc2cnc(N)nc2N)cc(OC)c1OCCN
inhibition [30]: 38%

Structure (SMILES): COc1cc(Cc2cnc(N)nc2N)cc(OC)c1OCCCO
inhibition [31]: 24%

Structure (SMILES): CCCCCCOc1c(OC)cc(Cc2cnc(N)nc2N)cc1OC
IC50 (Dihydrofolate reductase [2]): 200 µM

Structure (SMILES): COc1cc(Cc2cnc(N)nc2N)cc(OC)c1OCCCCCCN1C(=O)c2ccccc2C1=O
inhibition [33]: 25%

Structure (SMILES): COc1cc(Cc2cnc(N)nc2N)cc(OC)c1OC(C)C
inhibition [34]: 9%
